Measured values: ChEMBL document CHEMBL1122270, “N-(4-substituted-thiazolyl)oxamic acid derivatives, a new series of potent, orally active antiallergy agents” (1983)

How the values were obtained:
Assay type in all cases: functional
Rattus norvegicus [1] = test: Antiallergic activity by rat passive cutaneous anaphylaxis (PCA) assay when administered per orally; details: po
Procedure, shortened: (§1)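 Rats were passively sensitized intradermally with diluted reaginic anti-ovalbumin serum 24 h before challenge. Compound was suspended in 1% acacia and dosed by oral feeding needle at 1 mL/kg. After 20-30 min, rats were challenged with 0.02 mg ovalbumin in 0.5 mL 2% Evans Blue. Blued areas were measured 30 min after challenge. Six rats per dose; ED50 is 50% area reduction from control, with 95% confidence limits.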

Rattus norvegicus [2] = test: Antiallergic activity by rat passive cutaneous anaphylaxis (PCA) assay when administered per orally;value ranges between (1.4-4.6.); details: po; procedure, shortened: as §1
Rattus norvegicus [3] = test: Antiallergic activity by rat passive cutaneous anaphylaxis (PCA) assay when administered iv;value ranges between (0.07-1.70).
Procedure, shortened: (§2)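 Male rats sensitized by id injection of diluted rat anti-ovalbumin reaginic serum (0.1 mL each side of shaved back). 24 h later, compound in saline was mixed with 5 mg ovalbumin in 0.5 mL 2% Evans Blue and given iv at 1 mL/kg. Blued-spot diameters were read 30 min later. Six rats per group; ED50 is 50% area reduction versus control, with 95% confidence limits.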

Rattus norvegicus [4] = test: Antiallergic activity by rat passive cutaneous anaphylaxis (PCA) assay when administered per orally;value ranges between( 0.4-3.0.); details: po; procedure, shortened: as §1
Rattus norvegicus [5] = test: Antiallergic activity by rat passive cutaneous anaphylaxis (PCA) assay when administered per orally;value ranges between (0.4-0.8.); details: po; procedure, shortened: as §1
Rattus norvegicus [6] = test: Antiallergic activity by rat passive cutaneous anaphylaxis (PCA) assay when administered per orally.;value ranges between (1.3-3.2); details: po; procedure, shortened: as §1
Rattus norvegicus [7] = test: antiallergic activity by rat passive cutaneous anaphylaxis (PCA) assay when administered iv; procedure, shortened: as §2
Rattus norvegicus [8] = test: Antiallergic activity by rat passive cutaneous anaphylaxis (PCA) assay when administered iv;value ranges between (0.07-0.4.); procedure, shortened: as §2
Rattus norvegicus [9] = test: Antiallergic activity by rat passive cutaneous anaphylaxis (PCA) assay when administered per orally;value ranges between (0.15-0.94.); details: po; procedure, shortened: as §1
Rattus norvegicus [10] = test: Antiallergic activity by rat passive cutaneous anaphylaxis (PCA) assay when administered iv;value ranges between (0.2-1.1).; procedure, shortened: as §2
Rattus norvegicus [11] = test: Antiallergic activity by rat passive cutaneous anaphylaxis (PCA) assay when administered per orally;value ranges between (1.0-4.8).; details: po; procedure, shortened: as §1
Rattus norvegicus [12] = test: Antiallergic activity by rat passive cutaneous anaphylaxis (PCA) assay when administered iv;value ranges between 0.23-2.24; procedure, shortened: as §2
Rattus norvegicus [13] = test: Antiallergic activity by rat passive cutaneous anaphylaxis (PCA) assay when administered perorally; value ranges between (1.3-3.3); details: po; procedure, shortened: as §1
Rattus norvegicus [14] = test: Antiallergic activity by rat passive cutaneous anaphylaxis (PCA) assay when administered per orally;value ranges between (0.5-3.27); details: po; procedure, shortened: as §1
Rattus norvegicus [15] = test: Antiallergic activity by rat passive cutaneous anaphylaxis (PCA) assay when administered iv.;value ranges between (0.04-0.3); procedure, shortened: as §2
Rattus norvegicus [16] = test: Antiallergic activity by rat passive cutaneous anaphylaxis (PCA) assay when administered perorally; value ranges between (0.4-2.3.); details: po; procedure, shortened: as §1
Rattus norvegicus [17] = test: Antiallergic activity by rat passive cutaneous anaphylaxis (PCA) assay when administered iv;value ranges between (0.56-2.74); procedure, shortened: as §2

SMILES | ED50 (Rattus norvegicus [1]) | further results
CCOC(=O)C(=O)Nc1nc(-c2cc(OC)c(O)c(OC)c2)cs1 | ~10 mg/kg | –
NCCO.O=C(O)C(=O)Nc1nc(-c2ccc([N+](=O)[O-])cc2)cs1 | – | ED50 (Rattus norvegicus [2]): 2.5 mg/kg
CN(C)c1cccc(-c2csc(NC(=O)C(=O)O)n2)c1.NCCO | – | ED50 (Rattus norvegicus [3]): 0.35 mg/kg; ED50 (Rattus norvegicus [4]): 1.7 mg/kg
NCCO.O=C(O)C(=O)Nc1nc(-c2ccncc2)cs1 | > 3 mg/kg | –
CCOC(=O)C(=O)Nc1nc(-c2ccc(OC)c(OC)c2)cs1 | ~3 mg/kg | –
CC(=O)Nc1ccc(-c2csc(NC(=O)C(N)=O)n2)cc1 | > 10 mg/kg | –
CCOc1ccc(-c2csc(NC(=O)C(=O)O)n2)cc1.NCCO | – | ED50 (Rattus norvegicus [5]): 0.54 mg/kg
CCOC(=O)C(=O)Nc1nc(-c2ccc(OCC)cc2)cs1 | – | ED50 (Rattus norvegicus [6]): 2.1 mg/kg
NCCO.O=C(O)C(=O)Nc1nc(-c2cccnc2)cs1 | > 10 mg/kg | –
Cc1cc(-c2csc(NC(=O)C(=O)O)n2)ccc1O.NCCO | ~1 mg/kg | –
CCOC(=O)C(=O)Nc1nc(-c2ccc(OC)cc2O)cs1 | ~1 mg/kg | –
NCCO.O=C(O)C(=O)Nc1nc(-c2ccc(O)c(O)c2)cs1 | 0.1 mg/kg | ED50 (Rattus norvegicus [7]): 0.08 mg/kg
COc1cc(OC)cc(-c2csc(NC(=O)C(=O)O)n2)c1 | ~1 mg/kg | ED50 (Rattus norvegicus [7]): ~0.1 mg/kg
CCOC(=O)C(=O)Nc1nc(-c2cc(OC)ccc2OC)cs1 | > 10 mg/kg | –
CCOC(=O)C(=O)Nc1nc(-c2cc(OC)cc(OC)c2)cs1 | ~10 mg/kg | –
CC(=O)N1c2ccccc2Sc2ccc(-c3csc(NC(=O)C(=O)O)n3)cc21.NCCO | ~10 mg/kg | –
CCCCOC(=O)C(=O)Nc1nc(-c2ccc(C(=O)OCC)cc2)cs1 | > 10 mg/kg | –
CCOC(=O)C(=O)Nc1nc(-c2ccc(O)c(O)c2)cs1 | 1.4 mg/kg | –
CCOC(=O)C(=O)Nc1nc(-c2ccc3c(c2)OCC(CN2CCCCC2)O3)cs1 (stereo not given) | > 10 mg/kg | –
CCOC(=O)C(=O)Nc1nc(-c2ccc3c(c2)OCCO3)cs1 | > 10 mg/kg | –

SMILES | ED50 (Rattus norvegicus [1]) | further results
CCCC(=O)Nc1ccc(-c2csc(NC(=O)C(=O)OCC)n2)cc1 | > 10 mg/kg | ED50 (Rattus norvegicus [7]): < 0.3 mg/kg
CC(=O)Nc1ccc(-c2csc(NC(=O)C(=O)O)n2)cc1 | – | ED50 (Rattus norvegicus [8]): 0.16 mg/kg; ED50 (Rattus norvegicus [9]): 0.37 mg/kg
CCOC(=O)C(=O)Nc1nc(-c2ccc3oc(C)c(C)c(=O)c3c2)cs1 | > 3 mg/kg | –
COc1ccc(-c2csc(NC(=O)C(=O)O)n2)c(OC)c1 | > 10 mg/kg | ED50 (Rattus norvegicus [10]): 0.39 mg/kg
CCOC(=O)C(=O)Nc1nc(-c2ccc(C(=O)OCC)cc2)cs1 | > 10 mg/kg | –
NCCO.O=C(O)C(=O)Nc1nc(-c2ccc(Sc3ccccc3)cc2)cs1 | > 30 mg/kg | –
CCOC(=O)C(=O)Nc1nc(-c2cccc(O)c2)cs1 | > 10 mg/kg | –
CCOC(=O)C(=O)Nc1nc(-c2ccc(O)c(C)c2)cs1 | – | ED50 (Rattus norvegicus [11]): 2.2 mg/kg
CCOC(=O)C(=O)Nc1nc(-c2ccccc2C(=O)OC)cs1 | > 10 mg/kg | –
CC(=O)c1cc(-c2csc(NC(=O)C(=O)O)n2)ccc1O.NCCO.NCCO | ~1 mg/kg | ED50 (Rattus norvegicus [12]): 0.71 mg/kg
NC(=O)C(=O)Nc1ccc(-c2csc(NC(=O)C(N)=O)n2)cc1 | ~1 mg/kg | –
Cc1sc(NC(=O)C(=O)O)nc1-c1ccccc1.NCCO | – | ED50 (Rattus norvegicus [13]): 2.5 mg/kg
CCOC(=O)C(=O)Nc1nc(-c2ccc(NC(=O)C(F)(F)F)cc2)cs1 | ~1 mg/kg | –
CCOC(=O)C(=O)Nc1nc(-c2ccc(N(C)C)cc2)cs1 | ~1 mg/kg | ED50 (Rattus norvegicus [7]): ~0.3 mg/kg
COC(=O)C(=O)Nc1nc(-c2ccc(OC)c(OC)c2)cs1 | – | ED50 (Rattus norvegicus [14]): 1.2 mg/kg
Cc1cc(O)ccc1-c1csc(NC(=O)C(=O)O)n1.NCCO | > 10 mg/kg | ED50 (Rattus norvegicus [7]): 1 mg/kg
NCCO.O=C(O)C(=O)Nc1nc(-c2ccc(F)cc2)cs1 | – | ED50 (Rattus norvegicus [15]): 0.11 mg/kg; ED50 (Rattus norvegicus [16]): 0.9 mg/kg
NCCO.O=C(O)C(=O)Nc1nc(-c2ccc(Oc3ccccc3)cc2)cs1 | > 10 mg/kg | –
O=C([O-])c1cc(=O)c2c(OCC(O)COc3cccc4oc(C(=O)[O-])cc(=O)c34)cccc2o1.[Na+].[Na+] [CROMOLYN SODIUM] | – | ED50 (Rattus norvegicus [17]): 1.24 mg/kg
CCOC(=O)C(=O)Nc1nc(-c2ccc(OC)cc2)cs1 [TIOXAMAST] | ~10 mg/kg | –
